SUMO1 PPI mod: modulators of human SUMO1-mediated protein-protein interactions; P63165; SUMO1 binding to a labelled peptide, TR-FRET, 1 h; inhibition, % at 20 µM; 0.33% of 360,000 active; AID 602429; in the data active means inhibition above about 37%
STEP block: blocks human striatal-enriched tyrosine phosphatase; recombinant STEP, OMFP fluorogenic substrate, fluorescence; inhibition, % at 20 µM; 0.25% of 360,000 active; AID 588621;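 active means inhibition at 20 µM, scaled per plate between control wells, above about 37%, limit read from the data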;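 further: 0% = DMSO with enzyme and substrate and 100% = substrate only without enzyme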
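Measure: Control-normalized % inhibition with plate pattern correction | Test system: STEP phosphatase, cell-free reaction | Medium: pH 6.0 Bis-Tris with DTT and Tween 20 | Technique: Fluorescence, 480/540 nm | Times: Reaction 20 min, ambient temperature | Doses: Single compound dose of 20 µM, 1% DMSO final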
DNMT1 inh: DNMT1 (human) enzyme inhibition; P26358; DNMT1 molecular beacon, Hinp1I cleavage, fluorescence; inhibition (reported as % activation of signal), % at 10 µM; 0.83% of 360,000 active; in the data active means inhibition above about 50%
Target sequence (P26358 504-1616 limits assumed): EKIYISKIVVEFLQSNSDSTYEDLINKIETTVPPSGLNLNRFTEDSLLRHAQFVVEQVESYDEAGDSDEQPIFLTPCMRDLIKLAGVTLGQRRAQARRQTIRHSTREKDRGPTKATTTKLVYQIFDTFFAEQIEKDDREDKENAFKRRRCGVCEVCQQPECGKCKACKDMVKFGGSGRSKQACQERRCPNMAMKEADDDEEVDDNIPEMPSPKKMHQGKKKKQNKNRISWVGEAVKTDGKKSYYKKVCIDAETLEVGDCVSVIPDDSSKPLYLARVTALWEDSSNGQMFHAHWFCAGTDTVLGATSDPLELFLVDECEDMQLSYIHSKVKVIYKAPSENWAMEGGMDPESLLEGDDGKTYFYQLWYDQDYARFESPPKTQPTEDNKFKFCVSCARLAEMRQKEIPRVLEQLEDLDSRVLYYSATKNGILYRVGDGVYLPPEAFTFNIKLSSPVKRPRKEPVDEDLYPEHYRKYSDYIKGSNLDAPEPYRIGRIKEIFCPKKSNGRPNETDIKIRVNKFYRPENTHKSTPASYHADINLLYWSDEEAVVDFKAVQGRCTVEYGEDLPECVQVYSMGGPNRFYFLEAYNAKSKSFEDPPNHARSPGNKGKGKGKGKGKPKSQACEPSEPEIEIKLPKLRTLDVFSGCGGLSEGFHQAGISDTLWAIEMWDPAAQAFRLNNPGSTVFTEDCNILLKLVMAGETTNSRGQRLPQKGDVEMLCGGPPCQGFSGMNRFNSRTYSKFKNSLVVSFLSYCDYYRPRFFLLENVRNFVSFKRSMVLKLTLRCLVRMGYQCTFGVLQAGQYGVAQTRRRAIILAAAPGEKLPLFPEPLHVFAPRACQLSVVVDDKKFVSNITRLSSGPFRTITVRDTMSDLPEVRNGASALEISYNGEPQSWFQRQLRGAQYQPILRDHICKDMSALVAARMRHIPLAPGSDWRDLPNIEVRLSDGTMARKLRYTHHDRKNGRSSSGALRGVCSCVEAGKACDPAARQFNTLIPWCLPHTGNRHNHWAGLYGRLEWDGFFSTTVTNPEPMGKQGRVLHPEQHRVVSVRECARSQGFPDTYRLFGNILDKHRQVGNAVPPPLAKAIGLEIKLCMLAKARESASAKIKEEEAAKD
Scp1 inh: blocks human Scp-1 phosphatase activity. 0.88% of 340,000 active. Recombinant Scp1, phosphopeptide, malachite green phosphate absorbance. inhibition, % at 20 µM. Q9GZU7;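 active means inhibition above about 50% at 20 µM, limit read from the data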;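 further: plate controls were DMSO wells with enzyme for no effect and wells lacking enzyme for full effect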
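Test system: SCP-1 catalytic domain; Buffer or medium: Acidic Tris acetate buffer with magnesium and detergent; Also added: Phosphorylated 17-residue peptide substrate; Compound: single 20 µM dose, 1% DMSO; Schedule: enzyme reaction 45 min at room temperature, colour 5 min, stabilisation 30 min; Signal: Phosphate-binding colour reagent, absorbance read at 630 nm.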
LMPTP inh: blocks human LMPTP phosphatase; recombinant LMPTP-A, OMFP fluorogenic substrate, fluorescence intensity; AID 651560; inhibition, % at 20 µM; P24666; 0.22% of 360,000 active;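 active means compounds that cut the enzyme signal by at least half of the control window in the single-dose screen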;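 further: plate controls were DMSO wells with enzyme plus substrate for no effect and substrate without enzyme for full effect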
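Test system – LMPTP-A enzyme · Amount – LMPTP-A at 0.625 nM final in the reaction · Buffer or medium – Bis-Tris pH 6.0, DTT, detergent · Reagent – OMFP 400 µM · Doses – single 20 µM dose · Schedule – reaction 50 min, room temperature, dark · Detection – fluorescence intensity of OMFP turnover product · Evaluation – percent inhibition versus substrate-only and uninhibited controls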
HKDC1 inh: HKDC1 (human) hexokinase inhibition; 0.16% of 340,000 active; inhibition, % at 20 µM; Q2TB90; recombinant HKDC1, G6PDH/diaphorase resazurin coupled fluorescence;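 active means inhibition above about 35% when tested at 20 µM, limit read from the data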;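 further: plate controls were DMSO wells with enzyme for no effect and DMSO wells lacking enzyme for full effect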
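System: Recombinant HKDC1 hexokinase | Amount: HKDC1 at 5 µg/mL | Reagent: Glucose with 1 mM ATP | Doses: Single 20 µM dose | Incubation: Reaction time 90 min, room temperature, protected from light | Signal: Coupled resazurin fluorescence, excitation 525 nm, emission 613 nm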
DNMT1 interf DR: shows spectral interference in the DNMT1 beacon assay | shares compounds with DNMT1 inh | IC50, µM | molecular beacon fluorescence, spectral interference counter-screen | 200 tested, under 10 active; call rule not given here
DNMT1 confirm: DNMT1 inhibition confirmation, single concentration; inhibition, % at 10 µM; shares compounds with DNMT1 inh; 8% of 2,300 active; DNMT1 molecular beacon HinP1I cleavage, fluorescence;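 active means average inhibition of at least 30% in the single-concentration confirmation test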
DNMT1 interf: counter-screen for DNMT1 inhibitors: spectral interference; activation (fluorescence interference), % at 10 µM; 1% of 2,300 active; shares compounds with DNMT1 inh; DNMT1 molecular beacon spectral interference counterscreen, fluorescence 485/520;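 active means activation of at least 30% at 10 µM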;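 further: DNMT1 catalytic domain with a HinP1I cleavage step and a FAM/dabcyl DNA beacon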
* hit, by the source's call; / = no result shown. Most compounds without a hit are left out; they make up all but 1.8% or so of the library.

SMILES	SUMO1 PPI mod	STEP block	DNMT1 inh	Scp1 inh	LMPTP inh	HKDC1 inh	DNMT1 confirm	DNMT1 interf	others
COc1ccc(NC(=O)CSc2nc3ccccc3c3nc4ccccc4n23)cc1	-1	1	58*	3	1	17	5	-7
CCOc1ccc(OCCC(=O)OCC(=O)Nc2ccc(Cl)cn2)cc1	10	0	2	6	1	4	/	/
CCc1ccc(C(O)c2ncc(-c3ccc(Cl)cc3)[nH]2)cc1 (centres undefined)	1	-3	-2	/	1	/	/	/
O=C(Nc1ccc(Cc2ccncc2)cc1)c1cccc([N+](=O)[O-])c1	-20	-3	-4	-4	0	-8	/	/
Cc1cc(NC2CCCCC2)nc2ccccc12	2	-2	2	4	4	8	/	/
Cc1ccc(S(=O)(=O)N2[C@@H](c3ccc(C(C)(C)C)cc3)C(C(=O)O)=CC[C@H]2c2ccc(C(C)C)cc2)cc1	31	2	58*	8	4	13	52*	-12	DNMT1 interf DR=>99
O=C(CSc1nc2ccccc2[nH]1)N1CCCCC1	-2	0	5	6	-1	-4	/	/
C=CCOC(=O)Nc1nc(CCNC(=O)OCc2ccccc2)c(C(=O)O)s1	1	/	/	/	0	/	/	/
COc1ccccc1N(C)S(=O)(=O)c1ccc(C(=O)N(C)Cc2ccc(Cl)s2)cc1	4	-1	-4	-25	4	1	/	/
COc1ccc2nc(/C(C#N)=C\c3ccc(Oc4ccc([N+](=O)[O-])cn4)cc3)[nH]c2c1	-3	2	57*	-3	3	-13	2	2
O=C(O)Cn1nnc(-c2ccccc2)c1COc1ccccc1	6	4	1	/	-1	/	/	/
CCCCC(=O)Nc1ccc(N2CCCC2)cc1	-7	4	77*	-4	9	-1	1	3
C(=C\c1nc(N2CCCC2)c2ccccc2n1)/c1ccccc1	-2	2	61*	18	85*	5	3	3
COc1ccccc1Nc1nn2c(=O)c3ccc(C(=O)N4CCCCC4)cc3nc2s1	5	1	-2	-6	2	11	/	/
O=C(O)CCCCCN1C(=O)/C(=C\c2cn(-c3ccccc3)nc2-c2cccs2)SC1=S	114*	2	85*	66*	5	11	44*	-5	DNMT1 interf DR=60*
NC(=O)c1sc2nc3c(c(-c4ccco4)c2c1N)CCC3	13	5	75*	0	2	4	12	12
CN(C)CCNc1ncnc2c1ncn2[C@H]1CN(Cc2ccco2)C[C@@H](CO)O1	-9	21	-2	/	-10	/	/	/
Cc1cc(/C=N/Nc2ccc([N+](=O)[O-])cn2)c(C)n1-c1ccccc1	-19	13	1	6	1	3	/	/
CCCCn1c(N)c(N(CCOC)C(=O)c2ccc(Cl)c(S(=O)(=O)N3CCCCC3)c2)c(=O)[nH]c1=O	-2	1	2	10	-1	3	/	/
COc1ccc(C(=O)NNC(=O)c2ccc3ccccc3c2O)cc1	3	6	-2	21	-2	9	/	/
COC1(OC)C=CC(=O)C=C1NC(=O)c1ccccc1OC(C)=O	3	0	-1	10	0	22	/	/
COc1ccccc1-c1csc(C(O)(c2ccccc2)C(F)(F)F)n1 (centres undefined)	-1	-3	-8	/	3	/	/	/
C=C(CC[C@@H](O)C(C)(C)O)[C@H]1CC[C@]2(C)[C@@H]1CCC1[C@@]3(C)CCC(=O)C(C)(C)C3CC[C@]12C (some centres undefined)	2	3	-4	4	0	9	/	/
O=C(Cn1cncc1-c1ccc([N+](=O)[O-])cc1)Nc1cccc2ccccc12	-14	2	50*	13	6	8	7	-3
CCN(CC)CCCNc1nc2cc(OC)c(OC)cc2c2nc(-c3ccccc3)nn12	11	0	64*	-1	5	10	26	-1	DNMT1 interf DR=>99
SMILES	SUMO1 PPI mod	STEP block	DNMT1 inh	Scp1 inh	LMPTP inh	HKDC1 inh	DNMT1 confirm	DNMT1 interf	others
O=C1OC(c2cccs2)=N/C1=C/c1ccc(-c2cccc(C(=O)O)c2)o1	30	16	85*	65*	1	12	13	-1
NC(=N\N=Cc1ccccc1)/C(N)=N/N=Cc1ccccc1	-2	-2	5	5	-2	-6	/	/
O=C(CCCN1C(=O)/C(=C\c2ccco2)SC1=S)Nc1ccc2ccccc2c1	6	1	-7	-4	8	-1	/	/
N=C1/C(=C\c2ccc(SCc3ccco3)o2)C(=O)N=C2SC=NN12	43*	8	106*	32	30	14	4	5
N#CCSc1nc2ccccc2c(=O)n1CCCC(=O)NCc1ccco1	-2	-4	7	0	-1	-7	/	/
C=C(C)C(=O)Nc1cccc(C2=NOC3(C2)C[C@@H](C(N)=O)N(C(=O)/C=C/C=C/C)C3)c1 (some centres undefined)	105*	11	105*	75*	0	2	90*	-3	DNMT1 interf DR=>99
COc1ccc(CCNC(=O)c2ccc(OCc3c(C)noc3C)cc2)cc1OC	-6	-3	54*	-2	0	5	10	9
Cc1nnc(NC(=O)CSc2ccc(-c3ccco3)nn2)s1	24	12	53*	17	9	5	0	2
COc1ccc(CN(C)C(=O)Cn2ccc(N)nc2=O)cc1OC	-4	1	89*	-4	-1	-8	1	3
C=CCOc1ccc(C(c2c(C(=O)O)[nH]c3ccccc23)c2c(C(=O)O)[nH]c3ccccc23)cc1	15	-4	86*	-19	2	14	14	-1
O=C1CC(=O)N(Cc2ccco2)C(=O)N1	25	95*	109*	66*	51*	12	105*	-5	DNMT1 interf DR=>99
Nc1cc(S(=O)(=O)Nc2ccc(Cl)cc2)ccc1N1CCOCC1	1	13	169*	-1	2	-1	2	4
